ChEMBL document CHEMBL1152312, “Neopyrrolomycins with broad spectrum antibacterial activity” (2009)
Active and inactive are the calls of the source.

Legend:
[1] = tested on: Staphylococcus aureus; assay: Antibacterial activity against Linezolid, methicillin-resistant Staphylococcus aureus 1725 by microdilution method; assay type: functional
Summary of the method: (§1)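 MIC values from CLSI broth microdilution. Strains came from the ATCC collection and from clinical isolates.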

[2] = tested on: Staphylococcus epidermidis; assay: Antibacterial activity against methicillin-resistant Staphylococcus epidermidis 1452 by microdilution method; assay type: functional; summary of the method: as §1
[3] = tested on: Haemophilus parainfluenzae; assay: Antibacterial activity against Haemophilus parainfluenzae 2319 ATCC 7901 by microdilution method; assay type: functional; summary of the method: as §1
[4] = tested on: Enterococcus faecium; assay: Antibacterial activity against vancomycin-resistant Enterococcus faecium 1254 by microdilution method; assay type: functional; summary of the method: as §1
[5] = tested on: Staphylococcus aureus; assay: Antibacterial activity against methicillin-resistant Staphylococcus aureus 2170 by microdilution method; assay type: functional; summary of the method: as §1
[6] = tested on: Staphylococcus epidermidis; assay: Antibacterial activity against methicillin-sensitive Staphylococcus epidermidis 1597 by microdilution method; assay type: functional; summary of the method: as §1
[7] = tested on: Escherichia coli; assay: Antibacterial activity against Escherichia coli 102 ATCC 25922 by microdilution method; assay type: functional; summary of the method: as §1
[8] = tested on: Streptococcus pyogenes; assay: Antibacterial activity against Streptococcus pyogenes 723 by microdilution method; assay type: functional; summary of the method: as §1
[9] = tested on: Enterococcus faecium; assay: Antibacterial activity against vancomycin-sensitive Enterococcus faecium 843 by microdilution method; assay type: functional; summary of the method: as §1
[10] = tested on: Serratia marcescens; assay: Antibacterial activity against Serratia marcescens 1635 by microdilution method; assay type: functional; summary of the method: as §1
[11] = tested on: Haemophilus influenzae; assay: Antibacterial activity against Haemophilus influenzae 1224 ATCC 49247 by microdilution method; assay type: functional; summary of the method: as §1
[12] = tested on: Haemophilus influenzae; assay: Antibacterial activity against ampicillin-resistant Haemophilus influenzae 1742 by microdilution method; assay type: functional; summary of the method: as §1
[13] = tested on: Staphylococcus aureus; assay: Antibacterial activity against vancomycin-intermediate Staphylococcus aureus 2012 by microdilution method; assay type: functional; summary of the method: as §1
[14] = tested on: Streptococcus pneumoniae; assay: Antibacterial activity against penicillin-resistant Streptococcus pneumoniae 940 by microdilution method; assay type: functional; summary of the method: as §1
[15] = tested on: Klebsiella pneumoniae; assay: Antibacterial activity against Klebsiella pneumoniae 2239 by microdilution method; assay type: functional; summary of the method: as §1
[16] = tested on: Streptococcus pneumoniae; assay: Antibacterial activity against penicillin-resistant Streptococcus pneumoniae 748 by microdilution method; assay type: functional; summary of the method: as §1
[17] = tested on: Staphylococcus aureus; assay: Antibacterial activity against Linezolid, methicillin-resistant Staphylococcus aureus 1651 by microdilution method; assay type: functional; summary of the method: as §1
[18] = tested on: Streptococcus pneumoniae; assay: Antibacterial activity against quinolone-resistant Streptococcus pneumoniae 376 by microdilution method; assay type: functional; summary of the method: as §1
[19] = tested on: Klebsiella pneumoniae; assay: Antibacterial activity against ampicillin beta-lactamase, multidrug-resistant Klebsiella pneumoniae 2262 by microdilution method; assay type: functional; summary of the method: as §1
[20] = tested on: Streptococcus agalactiae; assay: Antibacterial activity against Streptococcus agalactiae 2033 by microdilution method; assay type: functional; summary of the method: as §1
[21] = tested on: Staphylococcus aureus; assay: Antibacterial activity against methicillin-resistant Staphylococcus aureus 1137 by microdilution method; assay type: functional; summary of the method: as §1
[22] = tested on: Moraxella catarrhalis; assay: Antibacterial activity against Moraxella catarrhalis 557 by microdilution method; assay type: functional; summary of the method: as §1
[23] = tested on: Pseudomonas aeruginosa; assay: Antibacterial activity against Pseudomonas aeruginosa 1473 by microdilution method; assay type: functional; summary of the method: as §1
[24] = tested on: Staphylococcus aureus; assay: Antibacterial activity against vancomycin-intermediate Staphylococcus aureus 2018 by microdilution method; assay type: functional; summary of the method: as §1
[25] = tested on: Staphylococcus aureus; assay: Antibacterial activity against community-acquired Staphylococcus aureus 2144 by microdilution method; assay type: functional; summary of the method: as §1
[26] = tested on: Staphylococcus epidermidis; assay: Antibacterial activity against Staphylococcus epidermidis 495 by microdilution method; assay type: functional; summary of the method: as §1
[27] = tested on: Streptococcus pneumoniae; assay: Antibacterial activity against Streptococcus pneumoniae 1195 ATCC 49619 by microdilution method; assay type: functional; summary of the method: as §1
[28] = tested on: Escherichia coli; assay: Antibacterial activity against extended spectrum beta-lactamase-producing Escherichia coli 2269 by microdilution method; assay type: functional; summary of the method: as §1
[29] = tested on: Streptococcus pneumoniae; assay: Antibacterial activity against quinolone-resistant Streptococcus pneumoniae 379 by microdilution method; assay type: functional; summary of the method: as §1
[30] = tested on: Streptococcus pneumoniae; assay: Antibacterial activity against multidrug-resistant Streptococcus pneumoniae 933 by microdilution method; assay type: functional; summary of the method: as §1
[31] = tested on: Enterococcus faecalis; assay: Antibacterial activity against vancomycin-resistant Enterococcus faecalis 846 by microdilution method; assay type: functional; summary of the method: as §1
[32] = tested on: Streptococcus pneumoniae; assay: Antibacterial activity against penicillin-susceptible Streptococcus pneumoniae 866 by microdilution method; assay type: functional; summary of the method: as §1
[33] = tested on: HepG2; assay: Cytotoxicity against human HepG2 cells assessed as effect on cell viability at 8 ug/mL after 48 hrs by celltiter glow assay; assay type: functional, cell-based
Summary of the method: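 HepG2 cells were kept in MEM with 10% heat-inactivated FBS, 0.10 mM nonessential amino acids and 1 mM sodium pyruvate at 37 °C and 5% CO2. Cells were seeded at 1.25 × 10^5 cells/mL 24 h before dosing. Compounds were dissolved in DMSO and tested at 0.6–128 µg/mL with 1% DMSO final for 48 h. Viability was read by CellTiter-Glo luminescence as a percentage of the DMSO control.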

[34] = tested on: Staphylococcus aureus; assay: Antibacterial activity against methicillin-sensitive Staphylococcus aureus 100 ATCC 29213 by microdilution method; assay type: functional; summary of the method: as §1
[35] = tested on: NHDF; assay: Cytotoxicity against NHDF cells after 48 hrs by celltiter glow assay; assay type: functional; conditions: Homo sapiens
Summary of the method: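 Fibroblasts kept at 37 °C, 5% CO2 in FGM-2 medium, passage ≤16. Seeded at 1.25 × 10^5 cells/mL 24 h before dosing. Compounds dissolved in DMSO, tested 0.6–128 µg/mL at 1% final DMSO for 48 h. Viability by CellTiter-Glo luminescence, expressed as percent of DMSO control.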

[36] = tested on: Escherichia coli; assay: Antibacterial activity against Escherichia coli 1411 by microdilution method; assay type: functional
Summary of the method: (§2)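 MIC determined by CLSI broth microdilution; organisms were ATCC strains and clinical isolates.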

[37] = tested on: Streptococcus pneumoniae; assay: Antibacterial activity against Streptococcus pneumoniae 49619 by microdilution method; assay type: functional; summary of the method: as §2
[38] = tested on: Enterococcus faecium; assay: Antibacterial activity against vancomycin-resistant Enterococcus faecium 700221 by microdilution method; assay type: functional; summary of the method: as §1
[39] = tested on: Staphylococcus aureus; assay: Antibacterial activity against methicillin-sensitive Staphylococcus aureus 29213 by microdilution method; assay type: functional; summary of the method: as §1
[40] = tested on: Staphylococcus aureus; assay: Antibacterial activity against methicillin-resistant Staphylococcus aureus 43300 by microdilution method; assay type: functional; summary of the method: as §1
[41] = tested on: Klebsiella pneumoniae; assay: Antibacterial activity against Klebsiella pneumoniae 4352 by microdilution method; assay type: functional; summary of the method: as §2
[42] = tested on: Pseudomonas aeruginosa; assay: Antibacterial activity against Pseudomonas aeruginosa 27853 by microdilution method; assay type: functional; summary of the method: as §2
[43] = tested on: Staphylococcus aureus; assay: Antibacterial activity against methicillin-sensitive Staphylococcus aureus 6538 by microdilution method; assay type: functional; summary of the method: as §1
[44] = tested on: Escherichia coli; assay: Antibacterial activity against Escherichia coli 25922 by microdilution method; assay type: functional; summary of the method: as §2
[45] = tested on: HepG2; assay: Cytotoxicity against human HepG2 cells assessed as effect on cell viability at 43 ug/mL after 48 hrs by celltiter glow assay; assay type: functional, cell-based
Summary of the method: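 HepG2 grown in MEM with 10% heat-inactivated FBS, 0.10 mM nonessential amino acids, 1 mM pyruvate, 37 °C, 5% CO2. Seeded at 1.25 × 10^5 cells/mL 24 h before treatment. DMSO-dissolved compounds tested over 0.6–128 µg/mL (1% final DMSO) for 48 h. Luminescent CellTiter-Glo viability read-out relative to DMSO control; CC90 taken.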

O=C(O)c1cn(C2CC2)c2cc(N3CCNCC3)c(F)cc2c1=O [CIPROFLOXACIN]
0.06 µg/mL: MIC90 [10]
1 µg/mL: MIC90 [16] | MIC90 [20] | MIC90 [23] | MIC90 [27]
0.25 µg/mL: MIC90 [6]
0.5 µg/mL: MIC90 [8] | MIC90 [26]
0.008 µg/mL: MIC90 [7] | MIC90 [12]
0.03 µg/mL: MIC90 [15] | MIC90 [22]
> 2 µg/mL: MIC90 [1] | MIC90 [2] | MIC90 [4] | MIC90 [5] | MIC90 [9] | MIC90 [13] | MIC90 [14] | MIC90 [17] | MIC90 [18] | MIC90 [19] | MIC90 [21] | MIC90 [24] | MIC90 [25] | MIC90 [28] | MIC90 [29] | MIC90 [31] | MIC90 [32]
0.15 µg/mL: MIC90 [3] | MIC90 [11]
2 µg/mL: MIC90 [30]

Oc1cc(Cl)c(Cl)c(Cl)c1-n1cc(Cl)c(Cl)c1Cl [NEOPYRROLOMYCIN B]
8 µg/mL: MIC90 [7] | MIC90 [19] | MIC90 [28]
2 µg/mL: MIC90 [18] | MIC90 [27] | MBC [43]
> 16 µg/mL: MIC90 [8]
1 µg/mL: MIC90 [3] | MIC90 [14] | MIC90 [37] | MIC90 [16] | MIC90 [30]
16 µg/mL: CC90 [35] | MIC90 [10] | MIC90 [36] | MIC90 [15] | MIC90 [20] | MIC90 [41] | MIC90 [23] | MIC90 [42] | MIC90 [29] | MIC90 [32] | MIC90 [44]
0.5 µg/mL: MIC90 [12] | MIC90 [38] | MIC90 [39]
0.125 µg/mL: MIC90 [40]
active: Activity [33]
≤ 0.06 µg/mL: MIC90 [1] | MIC90 [2] | MIC90 [4] | MIC90 [5] | MIC90 [6] | MIC90 [9] | MIC90 [13] | MIC90 [17] | MIC90 [22] | MIC90 [24] | MIC90 [26] | MIC90 [31]
0.12 µg/mL: MIC90 [21] | MIC90 [25]
0.25 µg/mL: MIC90 [34] | MIC90 [11] | MIC90 [43]

Oc1cc(Cl)c(Cl)cc1-n1cc(Cl)c(Cl)c1Cl [NEOPYRROLOMYCIN D]
16 µg/mL: MIC90 [36] | MIC90 [41] | MIC90 [44]
4 µg/mL: MIC90 [38]
32 µg/mL: MIC90 [42]
8 µg/mL: MIC90 [37] | MBC [43]
active: Activity [45]
43 µg/mL: CC90 [35]
2 µg/mL: MIC90 [39] | MIC90 [40] | MIC90 [43]
